Assay results: ChEMBL document CHEMBL1141374 (J Med Chem, 2007)

Key:
Conditions in all cases: Homo sapiens
[1] = Cytotoxicity against P-glycoprotein-overexpressing KB-V1 cell line; format: cell-based
Method in brief: (§1)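 Log-phase cells were diluted to 20 000–30 000 cells/mL, seeded, and left to attach overnight. They were then exposed to compounds at 10^–5–10^–12 M for 72 h at 37 °C in 5% CO2. Viable cells were measured by MTT, with absorbance read at 595 nm. Each compound ran in triplicate in at least three independent assays. IC50 came from nonlinear regression, and average values were reported.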

UACC-62 = experiment: Growth inhibition in UACC62 cells; format: functional
[2] = Growth inhibition in HCC15 cells; format: functional
MCF7 = experiment: Growth inhibition in MCF7 cells; format: functional
OVCAR-3 = experiment: Growth inhibition in OVCAR-3 cells; format: functional
MDA-MB-435 = experiment: Growth inhibition in MDA-MB-435 cells; format: functional
CAKI-1 = experiment: Growth inhibition in CAK1-1 cells; format: functional
NCI-H460 = experiment: Growth inhibition in NCI-H460 cells; format: functional
SK-MEL-5 = experiment: Growth inhibition in SK-MEL-5 cells; format: functional
NCI-H322M = experiment: Growth inhibition in NCI-H322M cells; format: functional
HT-29 = experiment: Growth inhibition in HT29 cells; format: functional
[3] = Growth inhibition in HS 578T cells; format: functional
SF-539 = experiment: Growth inhibition in SF539 cells; format: functional
OVCAR-8 = experiment: Growth inhibition in OVCAR8 cells; format: functional
HL-60 = experiment: Growth inhibition in HL60 cells; format: functional
COLO 205 = experiment: Growth inhibition in COLO205 cells; format: functional
HOP-62 = experiment: Growth inhibition in HOP62 cells; format: functional
BT-549 = experiment: Growth inhibition in BT549 cells; format: functional
M14 = experiment: Growth inhibition in M14 cells; format: functional
K562 = experiment: Growth inhibition in K562 cells; format: functional
EKVX = experiment: Growth inhibition in EKVX cells; format: functional
UACC-257 = experiment: Growth inhibition in UACC257 cells; format: functional
CCRF-CEM = experiment: Growth inhibition in CCRF-CEM cells; format: functional
786-0 = experiment: Growth inhibition in 786-0 cells; format: functional
NCI/ADR-RES = experiment: Growth inhibition in NCI/ADR-RES cells; format: functional
A498 = experiment: Growth inhibition in A498 cells; format: functional
KM12 = experiment: Growth inhibition in KM12 cells; format: functional
RXF 393 = experiment: Growth inhibition in RXF393 cells; format: functional
SNB-19 = experiment: Growth inhibition in SNB19 cells; format: functional
DU-145 = experiment: Growth inhibition in DU145 cells; format: functional
SNB-75 = experiment: Growth inhibition in SNB75 cells; format: functional
LOX IMVI = experiment: Growth inhibition in LOX IMVI cells; format: functional
PC-3 = experiment: Growth inhibition in PC3 cells; format: functional
SW-620 = experiment: Growth inhibition in SW620 cells; format: functional
SK-OV-3 = experiment: Growth inhibition in SKOV3 cells; format: functional
HOP-92 = experiment: Growth inhibition in HOP92 cells; format: functional
NCI-H226 = experiment: Growth inhibition in NCI-H226 cells; format: functional
SN12C = experiment: Growth inhibition in SN12C cells; format: functional
SF-268 = experiment: Growth inhibition in SF268 cells; format: functional
[4] = Cytotoxicity against KB-3-1 cell line; format: cell-based; method in brief: as §1
[5] = Growth inhibition in MDA-MB-231/ATCC cells; format: functional
U-251 = experiment: Growth inhibition in U251cells; format: functional
SF-295 = experiment: Growth inhibition in SF295 cells; format: functional
OVCAR-5 = experiment: Growth inhibition in OVCAR5 cells; format: functional
A549 = experiment: Growth inhibition in A549 cells; format: functional
TK-10 = experiment: Growth inhibition in TK10 cells; format: functional
SK-MEL-28 = experiment: Growth inhibition in SK-MEL-28 cells; format: functional
[6] = Growth inhibition in HCC116 cells; format: functional
HeLa = experiment: Cytotoxicity against HeLa cell line; format: cell-based; method in brief: as §1
NCI-H23 = experiment: Growth inhibition in NCI-H23 cells; format: functional
HCC 2998 = experiment: Growth inhibition in HCC2998 cells; format: functional
OVCAR-4 = experiment: Growth inhibition in OVCAR4 cells; format: functional
HCT-116 = experiment: Cytotoxicity against HCT116 cell line; format: cell-based; method in brief: as §1
ZR-75-1 = experiment: Cytotoxicity against ZR-75-1 cell line; format: cell-based; method in brief: as §1
ACHN = experiment: Growth inhibition in ACHN cells; format: functional

Q: With `COc1ccc(-n2cnnc2-c2cc(OC)c(OC)c(OC)c2)cc1` as the molecule, how does the IC50 [1] read?
A: Its IC50 is 0.907 µM.

Q: And the GI50 (UACC-62)?
A: Its GI50 is 3.24 µM.

Q: What about the GI50 [2] of the same molecule?
A: Its GI50 is 1.7 µM.

Q: What about the GI50 (MCF7) of the same molecule?
A: Its GI50 is 1.7 µM.

Q: What about the GI50 (OVCAR-3) of the same molecule?
A: The GI50 was 1.74 µM.

Q: What about the GI50 (MDA-MB-435) of the same molecule?
A: Its GI50 is 0.234 µM.

Q: What about the GI50 (CAKI-1) of the same molecule?
A: Its GI50 is 2.57 µM.

Q: What about the GI50 (NCI-H460) of the same molecule?
A: The GI50 was 3.39 µM.

Q: And the GI50 (SK-MEL-5)?
A: The GI50 was 2.4 µM.

Q: What about the GI50 (NCI-H322M) of the same molecule?
A: The GI50 was 5.62 µM.

Q: What about the GI50 (HT-29) of the same molecule?
A: Its GI50 is 2.14 µM.

Q: And the GI50 [3]?
A: Its GI50 is 2.95 µM.

Q: What about the GI50 (SF-539) of the same molecule?
A: The GI50 was 4.07 µM.

Q: What about the GI50 (OVCAR-8) of the same molecule?
A: The GI50 was 4.79 µM.

Q: And the GI50 (HL-60)?
A: The GI50 was 4.07 µM.

Q: What about the GI50 (COLO 205) of the same molecule?
A: The GI50 was 3.47 µM.

Q: And the GI50 (HOP-62)?
A: Its GI50 is 2.09 µM.

Q: What about the GI50 (BT-549) of the same molecule?
A: The GI50 was 9.77 µM.

Q: And the GI50 (M14)?
A: Its GI50 is 1.95 µM.

Q: And the GI50 (K562)?
A: Its GI50 is 0.631 µM.

Q: What about the GI50 (EKVX) of the same molecule?
A: Its GI50 is 37.2 µM.

Q: What about the GI50 (UACC-257) of the same molecule?
A: The GI50 was 3.98 µM.

Q: And the GI50 (CCRF-CEM)?
A: Its GI50 is 1.86 µM.

Q: And the GI50 (786-0)?
A: Its GI50 is 2.51 µM.

Q: And the GI50 (NCI/ADR-RES)?
A: The GI50 was 1.78 µM.

Q: And the GI50 (A498)?
A: The GI50 was 3.8 µM.

Q: And the GI50 (KM12)?
A: The GI50 was 2.14 µM.

Q: And the GI50 (RXF 393)?
A: Its GI50 is 1.58 µM.

Q: And the GI50 (SNB-19)?
A: Its GI50 is 5.25 µM.

Q: And the GI50 (DU-145)?
A: The GI50 was 2.95 µM.

Q: What about the GI50 (SNB-75) of the same molecule?
A: The GI50 was 2.34 µM.

Q: What about the GI50 (LOX IMVI) of the same molecule?
A: The GI50 was 4.37 µM.

Q: What about the GI50 (PC-3) of the same molecule?
A: The GI50 was 4.9 µM.

Q: What about the GI50 (SW-620) of the same molecule?
A: The GI50 was 2.75 µM.

Q: What about the GI50 (SK-OV-3) of the same molecule?
A: The GI50 was 6.46 µM.

Q: What about the GI50 (HOP-92) of the same molecule?
A: The GI50 was > 100 µM.

Q: What about the GI50 (NCI-H226) of the same molecule?
A: The GI50 was 5.25 µM.

Q: And the GI50 (SN12C)?
A: Its GI50 is 4.07 µM.

Q: And the GI50 (SF-268)?
A: Its GI50 is 5.89 µM.

Q: What about the IC50 [4] of the same molecule?
A: Its IC50 is 0.373 µM.

Q: And the GI50 [5]?
A: Its GI50 is 3.16 µM.

Q: And the GI50 (U-251)?
A: The GI50 was 4.37 µM.

Q: And the GI50 (SF-295)?
A: Its GI50 is 1.29 µM.

Q: What about the GI50 (OVCAR-5) of the same molecule?
A: The GI50 was 3.8 µM.

Q: And the GI50 (A549)?
A: Its GI50 is 8.32 µM.

Q: And the GI50 (TK-10)?
A: The GI50 was 9.77 µM.

Q: What about the GI50 (SK-MEL-28) of the same molecule?
A: Its GI50 is 9.55 µM.

Q: What about the GI50 [6] of the same molecule?
A: The GI50 was 3.02 µM.

Q: What about the IC50 (HeLa) of the same molecule?
A: The IC50 was 0.29 µM.

Q: What about the GI50 (NCI-H23) of the same molecule?
A: The GI50 was 3.16 µM.

Q: What about the GI50 (HCC 2998) of the same molecule?
A: Its GI50 is 0.295 µM.

Q: What about the GI50 (OVCAR-4) of the same molecule?
A: Its GI50 is 5.5 µM.

Q: And the IC50 (HCT-116)?
A: Its IC50 is 0.23 µM.

Q: And the IC50 (ZR-75-1)?
A: Its IC50 is 0.522 µM.

Q: What about the GI50 (ACHN) of the same molecule?
A: The GI50 was 4.47 µM.
